Activity calls are given as the source filed them. The rule behind the calls is not given here.
Tests used:
Cytochrome P450 2D6 = Cytochrome P450 2D6 (Homo sapiens, UniProt P10635); assay: Inhibition of human CYP2D6 expressed in supersomes assessed as bufuralol 1'-hydroxylation after 15 mins by HPLC analysis; type: ADME
Rattus norvegicus [1] = assay: Antidepressant activity in Sprague-Dawley rat assessed as reduction in immobility time at 0.3 mg/kg, ip adminstered 60 mins prior to testing measured for 5 mins by forced swimming test; type: functional, organism-based
Outline: (§1)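 Modified forced swim test in rats with i.p. dosing. Immobility time and climbing time were scored. Data are mean ± SEM, n = 7–8 animals per group, compared against the vehicle-treated group.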

Rattus norvegicus [2] = assay: Antidepressant activity in Sprague-Dawley rat assessed as increase in climbing time at 0.3 mg/kg, ip adminstered 60 mins prior to testing measured for 5 mins by forced swimming test; type: functional, organism-based; outline: as §1
[3] = target: Muscarinic acetylcholine receptor M1 (Homo sapiens) (UniProt P11229); assay: Displacement of [3H]pirenzepine from human recombinant muscarinic M1 receptor expressed in CHO cells after 60 mins by scintillation counting; type: cell-based
Sequence of Muscarinic acetylcholine receptor M1 (Homo sapiens) (P11229 whole entry): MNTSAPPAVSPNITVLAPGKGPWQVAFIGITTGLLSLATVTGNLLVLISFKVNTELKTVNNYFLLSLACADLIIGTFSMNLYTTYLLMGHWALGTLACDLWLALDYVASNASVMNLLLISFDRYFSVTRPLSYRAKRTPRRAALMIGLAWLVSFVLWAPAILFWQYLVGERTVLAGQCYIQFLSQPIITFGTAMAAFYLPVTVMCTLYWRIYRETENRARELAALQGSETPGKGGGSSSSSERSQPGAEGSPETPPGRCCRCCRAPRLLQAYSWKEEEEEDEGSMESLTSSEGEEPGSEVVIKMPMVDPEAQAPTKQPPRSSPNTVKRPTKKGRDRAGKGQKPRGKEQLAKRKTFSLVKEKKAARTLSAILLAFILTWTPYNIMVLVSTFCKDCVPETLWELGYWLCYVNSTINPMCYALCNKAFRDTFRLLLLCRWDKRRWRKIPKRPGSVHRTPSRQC

[4] = target: 5-hydroxytryptamine receptor 2C (Homo sapiens) (UniProt P28335); assay: Displacement of [3H]mesulergine from human recombinant 5-HT2C receptor expressed in HEK293 cells after 120 mins by scintillation counting; type: cell-based
[5] = Mutagenicity in Salmonella typhimurium TA1537 at 0.2 to 16 ug/ml after 48 hrs by Ames test; type: toxicity; conditions: salmonella enterica subsp. enterica serovar typhimurium
[6] = target: 5-hydroxytryptamine receptor 6 (Homo sapiens, UniProt P50406); assay: Displacement of [3H]-LSD from human 5-HT6 receptor expressed in HEK293 cells by microbeta liquid scintillation counting; type: cell-based
Sequence of 5-hydroxytryptamine receptor 6 (P50406 whole entry): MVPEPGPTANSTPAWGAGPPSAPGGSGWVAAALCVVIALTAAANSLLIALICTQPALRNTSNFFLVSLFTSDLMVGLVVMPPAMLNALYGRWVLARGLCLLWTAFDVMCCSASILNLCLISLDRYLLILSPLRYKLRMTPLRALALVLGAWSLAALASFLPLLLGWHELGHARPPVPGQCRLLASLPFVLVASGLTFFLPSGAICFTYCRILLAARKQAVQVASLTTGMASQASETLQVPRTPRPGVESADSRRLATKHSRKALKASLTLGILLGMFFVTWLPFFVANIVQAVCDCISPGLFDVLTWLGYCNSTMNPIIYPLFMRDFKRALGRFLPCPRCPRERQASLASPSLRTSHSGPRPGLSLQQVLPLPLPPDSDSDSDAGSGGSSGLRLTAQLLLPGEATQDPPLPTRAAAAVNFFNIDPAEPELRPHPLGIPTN
Outline: (§2)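 Ki values reported as the mean of two independent radioligand binding experiments.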

[7] = target: 5-hydroxytryptamine receptor 7 (Homo sapiens, UniProt P34969); assay: Displacement of [3H]-5-CT from human 5-HT7B receptor expressed in HEK293 cells by microbeta liquid scintillation counting; type: cell-based; outline: as §2
Sequence of 5-hydroxytryptamine receptor 7 (P34969 whole entry): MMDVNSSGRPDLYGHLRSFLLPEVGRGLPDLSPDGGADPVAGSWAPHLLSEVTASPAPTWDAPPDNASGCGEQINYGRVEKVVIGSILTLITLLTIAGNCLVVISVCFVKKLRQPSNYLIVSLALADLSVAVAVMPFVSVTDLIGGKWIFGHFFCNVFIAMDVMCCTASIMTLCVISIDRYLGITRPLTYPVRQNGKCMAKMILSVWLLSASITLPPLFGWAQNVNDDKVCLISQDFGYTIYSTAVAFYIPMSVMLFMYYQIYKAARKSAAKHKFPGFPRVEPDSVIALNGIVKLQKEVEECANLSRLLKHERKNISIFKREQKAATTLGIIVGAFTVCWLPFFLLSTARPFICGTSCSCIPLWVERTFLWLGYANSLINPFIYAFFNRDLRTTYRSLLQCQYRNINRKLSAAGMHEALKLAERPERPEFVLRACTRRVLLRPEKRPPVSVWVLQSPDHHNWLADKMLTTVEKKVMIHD

[8] = Intrinsic clearance in rat liver microsomes at 20 uM after 15 mins in presence of NADPH-regenerating system by UPLC/MS analysis; type: ADME, Microsome; conditions: read-out: CLH
Homo sapiens [9] = organism: Homo sapiens; assay: Selectivity ratio of Ki for human 5-HT2A receptor expressed in HEK293 cells to Ki for human 5-HT6 receptor expressed in HEK293 cells; type: cell-based
[10] = Solubility of the compound at pH 2; type: physicochemical; conditions: buffer
[11] = Toxicity in Sprague-Dawley rat assessed as effect on locomotory activity at 0.1 to 1 mg/kg, ip measured for 5 mins by open field test; type: organism-based; conditions: in vivo
[12] = Mutagenicity in Salmonella typhimurium TA100 at 0.2 to 16 ug/ml after 48 hrs by Ames test; type: toxicity; conditions: salmonella enterica subsp. enterica serovar typhimurium
[13] = target: T1, 5-hydroxytryptamine receptor 1A (Homo sapiens, UniProt P08908); assay: Displacement of [3H]-8-OH-DPAT from human 5-HT1A receptor expressed in HEK293 cells by microbeta liquid scintillation counting; type: cell-based; outline: as §2
T1 sequence (P08908 whole entry): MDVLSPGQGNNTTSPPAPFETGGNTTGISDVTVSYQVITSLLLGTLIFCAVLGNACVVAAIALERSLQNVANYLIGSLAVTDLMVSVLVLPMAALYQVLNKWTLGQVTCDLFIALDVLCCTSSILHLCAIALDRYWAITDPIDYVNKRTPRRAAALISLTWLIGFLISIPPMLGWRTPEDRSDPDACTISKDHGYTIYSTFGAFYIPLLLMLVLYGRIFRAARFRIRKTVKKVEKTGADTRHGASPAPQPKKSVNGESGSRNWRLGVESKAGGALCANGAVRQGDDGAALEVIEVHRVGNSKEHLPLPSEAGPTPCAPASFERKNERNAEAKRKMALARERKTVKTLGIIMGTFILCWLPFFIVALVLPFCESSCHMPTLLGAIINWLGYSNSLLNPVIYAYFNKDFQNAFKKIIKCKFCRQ

Cytochrome P450 2C19 = Cytochrome P450 2C19 (Homo sapiens, UniProt P33261); assay: Inhibition of human CYP2C19 expressed in supersomes assessed as perazine N-demethylation after 15 mins by HPLC analysis; type: ADME
Sequence of Cytochrome P450 2C19 (P33261 whole entry): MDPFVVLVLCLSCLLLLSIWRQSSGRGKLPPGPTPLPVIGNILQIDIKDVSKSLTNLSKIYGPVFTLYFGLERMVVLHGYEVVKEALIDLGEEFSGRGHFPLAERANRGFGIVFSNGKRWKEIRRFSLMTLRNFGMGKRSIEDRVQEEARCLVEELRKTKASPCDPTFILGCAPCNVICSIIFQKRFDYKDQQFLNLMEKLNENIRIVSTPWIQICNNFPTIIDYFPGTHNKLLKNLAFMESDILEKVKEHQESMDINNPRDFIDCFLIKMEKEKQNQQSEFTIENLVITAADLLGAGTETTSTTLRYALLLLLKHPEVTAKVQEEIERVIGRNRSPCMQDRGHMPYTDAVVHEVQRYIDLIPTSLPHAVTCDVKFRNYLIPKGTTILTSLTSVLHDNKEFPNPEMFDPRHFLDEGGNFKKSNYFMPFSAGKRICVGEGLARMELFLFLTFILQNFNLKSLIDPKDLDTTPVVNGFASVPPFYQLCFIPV

[14] = Ratio of drug level in Wistar rat brain to plasma at 3 mg/kg, ip after 15 to 90 mins by LC-MS/MS analysis; type: ADME, organism-based; conditions: read-out: BPR
Outline: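 Male Wistar rats received a single 3 mg/kg i.p. dose. Brain and plasma drug levels were measured at 15, 30 and 90 min after dosing. Brain level is expressed as ng/g tissue, alongside the brain-to-plasma concentration ratio.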

[15] = target: 5-hydroxytryptamine receptor 2B (Homo sapiens) (UniProt P41595); assay: Agonist activity at human recombinant 5-HT2B receptor expressed in HEK-293 cells assessed as IP1 accumulation at 1 uM after 30 mins by HTRF assay; type: functional, cell-based
Sequence of 5-hydroxytryptamine receptor 2B (Homo sapiens) (P41595 whole entry): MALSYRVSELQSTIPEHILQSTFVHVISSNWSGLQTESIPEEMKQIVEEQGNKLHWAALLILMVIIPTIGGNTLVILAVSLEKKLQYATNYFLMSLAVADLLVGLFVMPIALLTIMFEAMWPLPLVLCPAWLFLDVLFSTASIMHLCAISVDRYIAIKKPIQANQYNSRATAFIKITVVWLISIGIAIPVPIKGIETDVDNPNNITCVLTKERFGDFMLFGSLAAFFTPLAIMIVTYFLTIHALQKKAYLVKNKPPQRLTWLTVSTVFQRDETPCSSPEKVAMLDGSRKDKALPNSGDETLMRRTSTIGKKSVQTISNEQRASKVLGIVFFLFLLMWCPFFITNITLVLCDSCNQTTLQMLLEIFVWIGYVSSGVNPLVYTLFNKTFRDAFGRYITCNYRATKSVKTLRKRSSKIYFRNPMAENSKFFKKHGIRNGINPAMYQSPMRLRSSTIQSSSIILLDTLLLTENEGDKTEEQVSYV

Homo sapiens [16] = organism: Homo sapiens; assay: Selectivity ratio of Ki for human D2L receptor expressed in HEK293 cells to Ki for human 5-HT6 receptor expressed in HEK293 cells; type: cell-based
[17] = Mutagenicity in Salmonella typhimurium TA98 at 0.2 to 16 ug/ml after 48 hrs by Ames test; type: toxicity; conditions: salmonella enterica subsp. enterica serovar typhimurium
[18] = target: Adrenergic receptor alpha-1 (Rattus norvegicus) (UniProt P15823+P23944+P43140); assay: Displacement of [3H]prazosin from rat cerebral cortex adrenergic alpha 1 receptor after 60 mins by scintillation counting
D(3) dopamine receptor = D(3) dopamine receptor (Homo sapiens, UniProt P35462); assay: Antagonist activity at human recombinant dopamine D3 receptor expressed in CHO cells assessed as inhibition of dopamine-induced cAMP accumulation after 30 mins by HTRF assay; type: functional, cell-based
Sequence of D(3) dopamine receptor (P35462 whole entry): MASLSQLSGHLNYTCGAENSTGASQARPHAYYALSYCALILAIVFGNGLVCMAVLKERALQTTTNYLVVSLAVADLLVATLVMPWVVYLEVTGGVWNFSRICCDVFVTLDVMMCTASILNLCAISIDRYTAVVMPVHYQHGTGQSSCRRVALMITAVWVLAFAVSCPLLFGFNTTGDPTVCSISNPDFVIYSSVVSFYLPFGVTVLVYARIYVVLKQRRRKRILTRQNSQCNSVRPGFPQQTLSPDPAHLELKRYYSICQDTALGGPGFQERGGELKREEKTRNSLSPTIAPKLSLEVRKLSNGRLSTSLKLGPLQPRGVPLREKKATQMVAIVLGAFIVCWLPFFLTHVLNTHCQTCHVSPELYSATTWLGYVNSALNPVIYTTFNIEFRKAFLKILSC

Cytochrome P450 2C9 = Cytochrome P450 2C9 (Homo sapiens, UniProt P11712); assay: Inhibition of human CYP2C9 expressed in supersomes assessed as diclofenac 4'-hydroxylation after 15 mins by HPLC analysis; type: ADME
Sequence of Cytochrome P450 2C9 (P11712 whole entry): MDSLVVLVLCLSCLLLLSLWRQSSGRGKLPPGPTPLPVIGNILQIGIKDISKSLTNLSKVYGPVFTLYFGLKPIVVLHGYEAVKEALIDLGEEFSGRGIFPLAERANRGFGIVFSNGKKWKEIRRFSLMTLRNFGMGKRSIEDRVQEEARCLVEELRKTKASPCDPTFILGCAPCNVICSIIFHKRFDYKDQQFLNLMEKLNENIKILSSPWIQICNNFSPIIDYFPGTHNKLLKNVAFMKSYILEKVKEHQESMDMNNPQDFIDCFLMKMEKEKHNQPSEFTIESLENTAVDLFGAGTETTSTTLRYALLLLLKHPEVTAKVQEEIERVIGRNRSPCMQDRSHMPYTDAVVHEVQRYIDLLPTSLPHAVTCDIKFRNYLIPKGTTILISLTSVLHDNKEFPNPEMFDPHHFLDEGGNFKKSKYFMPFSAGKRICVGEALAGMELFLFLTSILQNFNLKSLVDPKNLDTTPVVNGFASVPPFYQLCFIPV

Cytochrome P450 3A4 = Cytochrome P450 3A4 (Homo sapiens, UniProt P08684); assay: Inhibition of human CYP3A4 expressed in supersomes assessed as testosterone 6beta-hydroxylation after 15 mins by HPLC analysis; type: ADME
Sequence of Cytochrome P450 3A4 (P08684 whole entry): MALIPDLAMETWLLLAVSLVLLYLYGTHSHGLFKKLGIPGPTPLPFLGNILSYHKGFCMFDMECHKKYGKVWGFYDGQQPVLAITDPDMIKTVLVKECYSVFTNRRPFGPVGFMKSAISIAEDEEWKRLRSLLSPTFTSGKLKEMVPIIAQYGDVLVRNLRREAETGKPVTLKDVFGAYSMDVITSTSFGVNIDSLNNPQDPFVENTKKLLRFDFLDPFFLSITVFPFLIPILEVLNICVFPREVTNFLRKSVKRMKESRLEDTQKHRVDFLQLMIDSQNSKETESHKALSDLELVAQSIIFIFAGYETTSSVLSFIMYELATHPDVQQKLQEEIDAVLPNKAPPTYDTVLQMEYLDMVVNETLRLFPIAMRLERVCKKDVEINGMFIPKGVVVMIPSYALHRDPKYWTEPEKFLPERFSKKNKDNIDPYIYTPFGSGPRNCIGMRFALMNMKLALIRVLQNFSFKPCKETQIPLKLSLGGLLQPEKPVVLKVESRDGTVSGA

Rattus norvegicus [19] = assay: Cognitive enhancing effect in ip dosed Sprague-Dawley rat assessed as reversal of PCP induced memory deficit administered 1 hour and 15 mins before familiarization phase by novel object recognition test; type: functional; conditions: for minimal effective dose: read-out: MED
Outline: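 Memory deficit induced with PCP in rats. Test and reference agents were given i.p., and the reversal of the deficit in novel-object recognition was scored. Data are mean ± SEM, n = 7–12 animals per group, compared against the vehicle and PCP groups.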

[20] = target: 5-hydroxytryptamine receptor 2A (Homo sapiens, UniProt P28223); assay: Displacement of [3H]-Ketanserin from human 5-HT2A receptor expressed in HEK293 cells by microbeta liquid scintillation counting; type: cell-based; outline: as §2
Sequence of 5-hydroxytryptamine receptor 2A (P28223 whole entry): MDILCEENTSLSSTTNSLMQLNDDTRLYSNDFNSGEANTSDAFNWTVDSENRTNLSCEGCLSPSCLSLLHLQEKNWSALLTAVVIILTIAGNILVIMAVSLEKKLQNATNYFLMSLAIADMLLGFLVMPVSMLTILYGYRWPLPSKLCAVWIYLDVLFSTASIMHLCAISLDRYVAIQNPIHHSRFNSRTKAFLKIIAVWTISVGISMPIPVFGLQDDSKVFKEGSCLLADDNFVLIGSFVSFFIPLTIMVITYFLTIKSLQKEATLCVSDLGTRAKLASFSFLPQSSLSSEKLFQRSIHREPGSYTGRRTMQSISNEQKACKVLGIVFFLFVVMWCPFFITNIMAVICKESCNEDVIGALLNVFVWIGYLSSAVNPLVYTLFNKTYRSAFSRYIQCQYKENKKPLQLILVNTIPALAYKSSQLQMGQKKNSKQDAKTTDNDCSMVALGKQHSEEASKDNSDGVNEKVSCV

Homo sapiens [21] = organism: Homo sapiens; assay: Selectivity ratio of Ki for human 5-HT1A receptor expressed in HEK293 cells to Ki for human 5-HT6 receptor expressed in HEK293 cells; type: cell-based
Homo sapiens [22] = organism: Homo sapiens; assay: Selectivity ratio of Ki for human 5-HT7B receptor expressed in HEK293 cells to Ki for human 5-HT6 receptor expressed in HEK293 cells; type: cell-based
[23] = target: Sodium-dependent serotonin transporter (Homo sapiens) (UniProt P31645); assay: Displacement of [3H]imipramine from human recombinant SERT expressed in CHO cells after 60 mins by scintillation counting; type: cell-based
Sequence of Sodium-dependent serotonin transporter (Homo sapiens) (P31645 whole entry, looked up): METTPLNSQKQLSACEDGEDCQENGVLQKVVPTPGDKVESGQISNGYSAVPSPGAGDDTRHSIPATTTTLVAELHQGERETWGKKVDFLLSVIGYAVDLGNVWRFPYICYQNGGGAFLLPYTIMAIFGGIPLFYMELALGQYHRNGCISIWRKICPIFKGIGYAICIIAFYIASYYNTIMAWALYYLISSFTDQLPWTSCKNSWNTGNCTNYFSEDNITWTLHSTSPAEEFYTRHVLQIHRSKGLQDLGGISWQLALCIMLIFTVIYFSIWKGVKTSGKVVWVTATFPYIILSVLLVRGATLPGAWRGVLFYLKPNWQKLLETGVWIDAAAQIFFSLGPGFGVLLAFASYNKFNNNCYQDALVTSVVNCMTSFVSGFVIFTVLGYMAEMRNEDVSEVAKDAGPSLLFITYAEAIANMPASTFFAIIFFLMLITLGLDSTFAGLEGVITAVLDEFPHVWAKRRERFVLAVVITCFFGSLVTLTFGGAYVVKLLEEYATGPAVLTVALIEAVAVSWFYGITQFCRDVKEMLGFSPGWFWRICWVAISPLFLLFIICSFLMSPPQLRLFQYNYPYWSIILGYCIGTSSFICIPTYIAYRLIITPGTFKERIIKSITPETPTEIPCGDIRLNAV

SMILES	IC50 (Cytochrome P450 2D6) [µM]	Activity (Rattus norvegicus [1])	Activity (Rattus norvegicus [2])	inhibition [3] [%]	inhibition [4] [%]	Activity [5]	Ki [6] [µM]	Ki [7] [µM]	microsomal CLint at 20 µM [8] [µL/min/mg]	Ratio Ki (Homo sapiens [9])	solubility [10] [µg/mL]	Activity [11]	Activity [12]	Ki [13] [µM]	IC50 (Cytochrome P450 2C19) [µM]	Kp [14]	Activity [15] [%]	Ratio Ki (Homo sapiens [16])	Activity [17]	inhibition [18] [%]	further results
COc1ccc2c(c1)c(C1=CCNCC1)cn2S(=O)(=O)c1ccc2cccnc2c1	> 100	Active	Active	11	18	Non-Toxic	0.002	6.25	18	70	> 5000	Non-Toxic	Non-Toxic	5.04	> 100	0.1 to 0.6	< 13	70	Non-Toxic	41	inhibition (D(3) dopamine receptor): inactive; IC50 (Cytochrome P450 2C9): > 100 µM; IC50 (Cytochrome P450 3A4): 20 µM; Activity (Rattus norvegicus [19]): Dose-dependent effect; minimal effective dose (Rattus norvegicus [19]): 1 mg/kg; Ki [20]: 1 µM; Ratio Ki (Homo sapiens [21]): 70; Ratio Ki (Homo sapiens [22]): 70; inhibition [23]: 4%
COc1ccc2c(c1)c(C1=CCNCC1)cn2S(=O)(=O)c1cncc2ccccc12	> 100	Active	Active	0	15	Non-Toxic	0.003	7.83	10	70	> 5000	Non-Toxic	Non-Toxic	5.01	> 100	0.1 to 0.6	< 13	70	Non-Toxic	40	inhibition (D(3) dopamine receptor): inactive; IC50 (Cytochrome P450 2C9): > 100 µM; IC50 (Cytochrome P450 3A4): 26 µM; Activity (Rattus norvegicus [19]): Dose-dependent effect; minimal effective dose (Rattus norvegicus [19]): 1 mg/kg; Ki [20]: 3.35 µM; Ratio Ki (Homo sapiens [21]): 70; Ratio Ki (Homo sapiens [22]): 70; inhibition [23]: 6%

Reference: ChEMBL document CHEMBL4425120, “N1-Azinylsulfonyl-1H-indoles: 5-HT6 Receptor Antagonists with Procognitive and Antidepressant-Like Properties” (ACS Med Chem Lett, 2016)
